Compound activity from PubChem BioAssay.
A selection: hits, their analogues and other compounds. The true share with any hit is near 4.3%.
FLuc inh counter – counter-screen for luciferase assay inhibitors: firefly luciferase inhibition. P08659. ATPLite firefly luciferase biochemical luminescence, 10 min. inhibition, % at 10 µM. 200,000 compounds, 1.5% hits. AID 1006;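 active means inhibition above about 50% when tested at 10 µM, limit read from the data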
Target sequence (P08659 whole entry, looked up): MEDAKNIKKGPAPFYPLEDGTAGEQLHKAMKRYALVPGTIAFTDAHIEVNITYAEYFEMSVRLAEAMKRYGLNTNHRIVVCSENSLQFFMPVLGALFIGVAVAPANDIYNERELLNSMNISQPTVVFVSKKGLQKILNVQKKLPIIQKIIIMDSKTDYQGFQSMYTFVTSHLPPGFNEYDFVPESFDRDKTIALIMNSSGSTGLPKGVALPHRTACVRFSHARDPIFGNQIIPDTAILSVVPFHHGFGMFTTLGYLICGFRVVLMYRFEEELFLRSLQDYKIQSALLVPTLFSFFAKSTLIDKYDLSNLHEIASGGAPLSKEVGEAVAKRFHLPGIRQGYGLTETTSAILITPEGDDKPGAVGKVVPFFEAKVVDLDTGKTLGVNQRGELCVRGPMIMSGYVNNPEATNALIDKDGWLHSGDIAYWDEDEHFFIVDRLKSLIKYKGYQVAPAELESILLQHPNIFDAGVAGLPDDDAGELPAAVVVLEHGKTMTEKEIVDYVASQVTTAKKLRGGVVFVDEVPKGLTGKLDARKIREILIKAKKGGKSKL
APP 5'UTR act – activates APP 5'UTR luciferase reporter. SH-SY5Y APP 5'UTR luciferase reporter, luminescence; zero percent = DMSO vehicle wells. activation, % at 2 µM. 190,000 compounds, 1% hits. AID 1276;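 active means activation above a set limit, based on mean plus 3 SD of controls, cut at about 140% in these data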
SDO1 yeast rescue – compounds rescuing growth of sdo1-depleted yeast, bone marrow failure model; S. cerevisiae sdo1-depleted JHY4D growth rescue, OD600 30 h; active compounds read high; pdr5 snq2 efflux-pump mutant strain; z-score at 10 µM; 140,000 compounds, 0.21% hits; AID 817;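 active means z-score above 3 at both the 24 hr and the 30 hr optical density reads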
NF-kB expr up – raises NF-kB expression in human neuronal cells; 190,000 compounds, 1.6% hits; AID 1239; fold change at 12.5 µM; NF-kB reporter expression; active compounds read high; in the data active means fold change above about 3.3
FLuc stim CS – firefly luciferase counter-screen for stimulation assays; P08659; ATPlite luciferase biochemical, luminescence, 10 min; 0 = ATP-free wells, 1 = DMSO control; activation factor at 10 µM; 200,000 tested, under 10 active;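 active means luciferase activation factor, scaled between plate controls, of at least 2 with compound at 10 µM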
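Assay system – cell-free luciferase reagent · Medium – PBS-based ATP solution · Dosing – test compounds dosed from 2 mM stocks in 100% DMSO · Timing – 10 min, room temperature · Technique – light output (luminescence) · Measure – luminescence gain marking luciferase activators · Controls – No-ATP low control, compound-free enzyme-plus-ATP high control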
STAT1 act – STAT1 signaling activation. NIH 3T3 STAT1-luciferase reporter, IFN-gamma, luminescence; 100% = IFN-gamma alone, no compound. activation (% of control), % at 5.5 µM. 200,000 compounds, 2.6% hits. AID 932;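 active means activation above the screen-wide mean activation plus 3 SD, cut at about 130% in these data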
A number is an active result; . = inactive; / = not tested or not shown.

SMILES	FLuc inh counter	APP 5'UTR act	SDO1 yeast rescue	NF-kB expr up	FLuc stim CS	STAT1 act
O=C(N1CCN(c2ccccc2)CC1)C(F)(F)C(F)F	.	.	.	.	.	.
Cc1c(NC(=O)C(C)N2C(=O)NC3(CCC(C)CC3)C2=O)c(=O)n(-c2ccccc2)n1C (stereo unspecified)	.	.	/	.	.	.
Cc1ccccc1OCCSc1nnc(-c2cccnc2)n1N	.	.	.	.	.	.
CCOC(=O)Cc1csc(NC(=S)NC(=O)c2ccc(C)cc2)n1	80.0	.	.	.	.	.
Cc1ccc(Cl)c2c1=NC(=O)C=2c1[nH]c(=S)[nH]c1O	.	.	/	.	.	.
O=c1[nH]c(Nc2nc3ccccc3o2)nc2c1CCCC2	70	170	.	.	.	.
Cc1ccc(C(=O)Nc2cccc(C(=O)O)c2)cc1	62.1	.	.	5.34	.	.
Cc1[nH]c2ccccc2c1C(c1ccccn1)N1CCCC1 (stereo unspecified)	.	.	/	.	.	.
CN(C)c1ccnc(Oc2ccc(C(C)(C)C)cc2)c1C#N	.	.	.	.	.	.
Cc1ccc(OCC(=O)Nc2ccc(N3CCN(S(C)(=O)=O)CC3)cc2)cc1C	.	.	/	.	.	.
O=c1cc(-c2ccccc2)[nH]c2cc(Cl)ccc12	.	.	.	.	.	.
COc1ccc(-c2cn3cc(C(F)(F)F)cc(Cl)c3n2)cc1	.	149.7	/	9.03	.	150.0
CCOC(=O)CC(=O)CSc1nc2ccc(C)cc2cc1C#N	.	.	.	8.3	.	137
Cc1ccc(NC(=O)CCn2nnc3ccccc32)cc1	.	.	/	.	.	130
CC(C)Oc1ccccc1C1Nc2ccccc2C(=O)N1c1ccc2c(c1)OCCO2 (stereo unspecified)	.	150	.	4.6	.	.
Cc1c(Br)c([N+](=O)[O-])nn1CC(=O)NCC1CCCO1 (stereo unspecified)	.	.	/	.	.	.
CSc1nsc(SCC(=O)N2CCCCC2)n1	.	.	/	.	.	130.2
COc1ccc(OC)c(S(=O)(=O)N2CCC(C(=O)NCCc3ccccc3)CC2)c1	.	.	.	.	.	.
O=C(NCCCn1ccnc1)C(Cc1ccc([N+](=O)[O-])cc1)N1C(=O)c2ccccc2C1=O (stereo unspecified)	.	.	.	.	.	.
c1ccc2c(c1)CCN(C1=Nc3cccc4cccc1c34)C2	51.8	.	/	.	.	.
O=C(COC(=O)c1n[nH]c2ccccc12)NC(=O)NC1CCCC1	.	.	.	.	.	.
COc1ccc(-n2nc3cc(C)c(NC(C)=O)cc3n2)cc1	81	.	/	.	.	.
COc1ccc(OCc2cccc(C(=O)O)c2)cc1	83	/	.	8.6	.	/
Cc1ccccc1-c1nnc(-c2ccc(Cl)cc2)o1	.	.	.	4.07	.	137.8
N#Cc1cc2c(nc1SCc1ccncc1)CCC2	.	.	.	.	.	138
SMILES	FLuc inh counter	APP 5'UTR act	SDO1 yeast rescue	NF-kB expr up	FLuc stim CS	STAT1 act
Cc1ccc(OC(=O)C2c3ccccc3Oc3ccccc32)cc1C	.	.	.	4.6	.	.
CCCCCCOC(=O)/C=C/c1c(C)[nH]c(=O)[nH]c1=O	.	.	.	.	.	.
CC(C)(C)C(=O)Nc1ccc(-c2cn3ccsc3n2)cc1	95.6	158.1	.	3.33	.	.
CC(=O)c1ccc(N=Nc2ccc(C)cc2)cc1	52.4	282.7	/	4.8	.	.
N/C(=N\O)c1ccc(NC(=O)c2cccs2)cc1	.	.	.	.	.	130
O=C(NN1CCCCC1)c1cccc(COc2ccc(Cl)cc2)c1	.	.	.	.	.	130
CC(=O)c1sc(NC(=O)c2ccc(C)c(C)c2)nc1C	.	172.2	/	.	.	146.9
Nc1nn(-c2cccc(F)n2)cc1-c1ccc(Cl)cc1	57	251	/	12	.	.
CC1=C(C(=O)OCCNC(=O)c2ccccc2O)C(c2ccccc2[N+](=O)[O-])C(C(=O)OCC2CCCO2)=C(C)N1 (stereo unspecified)	.	.	.	.	.	.
O=C(/C=C/c1ccc([N+](=O)[O-])cc1)NCC1CCCO1 (stereo unspecified)	.	.	.	.	.	.
O=C(Cc1ccc(Cl)cc1)Nc1ccc(N2CCN(C(=O)c3ccco3)CC2)cc1	.	.	.	.	.	.
N#CCCn1cc(C(=O)Nc2ccc([N+](=O)[O-])cc2)c(-c2cc3ccccc3o2)n1	.	.	/	.	.	.
COc1ccc(-c2nnc(-c3cccs3)o2)cc1OC	.	.	.	.	.	150
O=C(C1CCCN1C(=O)c1cccs1)N1CCc2ccccc21 (stereo unspecified)	.	.	.	.	.	.
O=c1c2c(nc3cc(-c4ccccc4Cl)[nH]n13)CCS2	74	.	/	.	.	.
CCN(CC)C(=O)N1CCc2ccccc2C1CN1C(=O)c2ccccc2C1=O (stereo unspecified)	/	.	/	/	/	.
CC(C)(C)C1(O)CC(C(F)(F)F)=NN1C(=O)Cc1ccc([N+](=O)[O-])cc1 (stereo unspecified)	.	.	/	.	.	.
Fc1c(F)c(F)c(N/N=C/c2c[nH]c3ccccc23)c(F)c1F	.	.	.	13	.	.
C/C(O)=C\c1nc2ccccc2oc1=O	.	.	.	3.6	.	.
O=C(NCCC1=CCCCC1)Nc1ccc2nsnc2c1	.	165	/	6.4	.	133
N#C/C(=C\c1ccc(OCc2ccccc2)cc1)C(N)=O	.	.	/	.	.	130
CCOC(=O)c1nn(-c2ccccc2C)c2nc(-c3ccc(Cl)cc3)c(C#N)c(=O)n12	.	.	.	.	.	.
Cc1ccc(OCc2nc(-c3ccccn3)no2)c(Br)c1	79	150	.	4.4	.	.
COc1ccccc1-c1cc(SC)c(C#N)c(=O)o1	.	.	.	.	.	133
COc1ccc(C(=O)/C=C/c2ccc(F)cc2)c(OC(=O)c2ccc([N+](=O)[O-])cc2)c1	.	.	.	.	.	.
SMILES	FLuc inh counter	APP 5'UTR act	SDO1 yeast rescue	NF-kB expr up	FLuc stim CS	STAT1 act
Cc1cc(C)cc(N=Cc2c(O)c3ccccc3oc2=O)c1	.	.	/	.	.	.
CCN(CC)c1ccc(NC(=O)c2ccco2)cc1	83.2	163.8	.	5.25	.	.
CCCC(=O)N=C1SC2CS(=O)(=O)CC2N1c1ccc(-c2nc3ccc(C)cc3s2)cc1 (stereo unspecified)	.	.	.	.	.	131
Cc1cc(C(=O)CCl)c(C)n1-c1cccc(S(=O)(=O)N2CCOCC2)c1	.	.	/	.	.	.
C#CCNC(=O)C1=C[C@@H](C)C[C@@H](OCc2ccc(CO)cc2)O1	.	.	/	.	.	.
Cc1ccccc1COc1ccc(/C=C(\C#N)C(N)=O)cc1	.	.	/	.	.	.
NC(=O)COc1ccc2oc(-c3ccccc3)cc(=O)c2c1	56	.	/	.	.	.
COc1cccc(/C=C2\SC(=S)N(c3cccnc3)C2=O)c1OC	67	.	/	.	.	.
COc1ccc(C(=O)/C=C/Nc2ccc([N+](=O)[O-])cc2)cc1	.	.	.	.	.	132.2
